Consider ten molecules from ChEMBL document CHEMBL1146021, “Calcium channel antagonists discovered by a multidisciplinary approach” (J Med Chem, 2006).

Calls of active or inactive are those of the source.

The species named for assay [1] is Cavia porcellus. Kind of assay: Negative inotropic activity in guinea pig left atrium. It counts as functional. The following applies: Cardiac atrium. Put shortly: (§1)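 Guinea-pig left atria driven at 1 Hz (0.6-0.8 ms pulses, about 50% threshold voltage) in PSS, 35 °C, pH 7.4, 95% O2/5% CO2. Isometric tension recorded. Cumulative concentrations 0.01-100 μM in DMSO (≤0.3%), each to steady state. Percent decrease in developed tension, n = 4-6. EC50 by Probit analysis.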

For assay [2], the species on record is Cavia porcellus. Kind of assay: Vasorelaxant activity assessed as inhibition of calcium-induced contraction of potassium ion-depolarized guinea pig aortic strips at 50 uM. Details: scale not given: the % may be the effect or the level left. It counts as functional, Aorta. Put shortly: (§2)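 Helicoidal guinea-pig aortic strips in aerated PSS at 35 °C, contracted with 80 mM KCl (K+ substituted for Na+). At plateau (about 45 min), compounds added cumulatively at 0.1-500 μM in DMSO vehicle. Relaxation measured isometrically. IC50 by Probit analysis, n = 6-8.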

For assay [3], the species on record is Cavia porcellus. Nature of the assay: Negative inotropic activity in guinea pig left atrium at 50 uM. It counts as functional, Cardiac atrium. The procedure, abridged: as §1
For assay [4], the species on record is Cavia porcellus. Nature of the assay: Negative chronotropic activity in guinea pig right atrium at 50 uM. It counts as functional, Cardiac atrium. The procedure, abridged: (§3)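 Spontaneously beating guinea-pig right atria in PSS, 35 °C, pH 7.4, 95% O2/5% CO2. Cumulative concentrations 0.01-100 μM in DMSO (≤0.3% in bath), each to steady state. Rate decrease taken as percent of control (pretreatment 170-195 beats/min), n = 6-8. EC30 by Probit analysis.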

The species entered for assay [5] is Cavia porcellus. Kind of assay: Vasorelaxant activity assessed as inhibition of calcium-induced contraction of potassium ion-depolarized guinea pig aortic strips at 100 uM. It counts as functional, Aorta. Details: scale not given: the % may be the effect or the level left. The procedure, abridged:
as §2

The species entered for assay [6] is Cavia porcellus. Kind of assay: Antagonist activity against calcium channel assessed as inhibition of calcium-induced contraction of potassium ion-depolarized guinea pig ileum longitudinal smooth muscle at 100 uM. It counts as functional. Details: scale not given: the % may be the effect or the level left. The procedure, abridged: (§4)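 Guinea-pig ileum longitudinal smooth muscle segments (2 cm) held at 300-400 mg resting tension, 37 °C, in oxygenated (100% O2) Hepes-buffered PSS at pH 7.4. Isometric contraction recorded. Inhibition expressed as percentage of control. Probit log concentration–response analysis, n = 6-8.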

For assay [7], the species on record is Cavia porcellus. Kind of assay: Negative inotropic activity in guinea pig left ventricular papillary muscle at 1 uM. It counts as functional, Muscle tissue.
Assay [8] is filed under the species Cavia porcellus. Kind of assay: Antagonist activity against calcium channel assessed as inhibition of calcium-induced contraction of potassium ion-depolarized guinea pig ileum longitudinal smooth muscle. It counts as functional. The procedure, abridged:
as §4

The species entered for assay [9] is Cavia porcellus. Kind of assay: Cardiac activity in guinea pig heart measured as decrease in left ventricular pressure at 1 uM relative to control. Further details: scale not given: the % may be the effect or the level left. It counts as functional. Put shortly:
(§5)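 Langendorff-perfused isolated hearts from female guinea-pigs (300-400 g). Compounds given cumulatively at 0.001-1 μM, each step held to steady state (about 30 min). Read-outs: surface ECG (PR interval, heart rate), intraventricular balloon +(dP/dt)max and coronary perfusion pressure. Results given as percent change from basal at 1 μM, mean ± SEM.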

The target in assay [10] is Voltage-dependent L-type calcium channel subunit alpha-1C (Rattus norvegicus, UniProt P22002). Kind of assay: Inhibition of [3H]diltiazem binding to Sprague-Dawley rat cardiomyocytes at 100 uM relative to control. To be noted: read-out: Activity. The procedure, abridged: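 Cardiomyocytes from male Sprague-Dawley rats, isolated by Langendorff perfusion and stored frozen (200 μg per tube). Incubated with 5 nM [3H]diltiazem and test ligand (0.1 nM-100 μM) in 50 mM Tris pH 7.4, 25 °C, 90 min. Bound ligand separated by filtration. Nonspecific binding with 100 μM diltiazem. Triplicates. pIC50 from sigmoidal fit; Ki by Cheng-Prusoff.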
Voltage-dependent L-type calcium channel subunit alpha-1C, sequence (P22002 whole entry, the tested form may be a part): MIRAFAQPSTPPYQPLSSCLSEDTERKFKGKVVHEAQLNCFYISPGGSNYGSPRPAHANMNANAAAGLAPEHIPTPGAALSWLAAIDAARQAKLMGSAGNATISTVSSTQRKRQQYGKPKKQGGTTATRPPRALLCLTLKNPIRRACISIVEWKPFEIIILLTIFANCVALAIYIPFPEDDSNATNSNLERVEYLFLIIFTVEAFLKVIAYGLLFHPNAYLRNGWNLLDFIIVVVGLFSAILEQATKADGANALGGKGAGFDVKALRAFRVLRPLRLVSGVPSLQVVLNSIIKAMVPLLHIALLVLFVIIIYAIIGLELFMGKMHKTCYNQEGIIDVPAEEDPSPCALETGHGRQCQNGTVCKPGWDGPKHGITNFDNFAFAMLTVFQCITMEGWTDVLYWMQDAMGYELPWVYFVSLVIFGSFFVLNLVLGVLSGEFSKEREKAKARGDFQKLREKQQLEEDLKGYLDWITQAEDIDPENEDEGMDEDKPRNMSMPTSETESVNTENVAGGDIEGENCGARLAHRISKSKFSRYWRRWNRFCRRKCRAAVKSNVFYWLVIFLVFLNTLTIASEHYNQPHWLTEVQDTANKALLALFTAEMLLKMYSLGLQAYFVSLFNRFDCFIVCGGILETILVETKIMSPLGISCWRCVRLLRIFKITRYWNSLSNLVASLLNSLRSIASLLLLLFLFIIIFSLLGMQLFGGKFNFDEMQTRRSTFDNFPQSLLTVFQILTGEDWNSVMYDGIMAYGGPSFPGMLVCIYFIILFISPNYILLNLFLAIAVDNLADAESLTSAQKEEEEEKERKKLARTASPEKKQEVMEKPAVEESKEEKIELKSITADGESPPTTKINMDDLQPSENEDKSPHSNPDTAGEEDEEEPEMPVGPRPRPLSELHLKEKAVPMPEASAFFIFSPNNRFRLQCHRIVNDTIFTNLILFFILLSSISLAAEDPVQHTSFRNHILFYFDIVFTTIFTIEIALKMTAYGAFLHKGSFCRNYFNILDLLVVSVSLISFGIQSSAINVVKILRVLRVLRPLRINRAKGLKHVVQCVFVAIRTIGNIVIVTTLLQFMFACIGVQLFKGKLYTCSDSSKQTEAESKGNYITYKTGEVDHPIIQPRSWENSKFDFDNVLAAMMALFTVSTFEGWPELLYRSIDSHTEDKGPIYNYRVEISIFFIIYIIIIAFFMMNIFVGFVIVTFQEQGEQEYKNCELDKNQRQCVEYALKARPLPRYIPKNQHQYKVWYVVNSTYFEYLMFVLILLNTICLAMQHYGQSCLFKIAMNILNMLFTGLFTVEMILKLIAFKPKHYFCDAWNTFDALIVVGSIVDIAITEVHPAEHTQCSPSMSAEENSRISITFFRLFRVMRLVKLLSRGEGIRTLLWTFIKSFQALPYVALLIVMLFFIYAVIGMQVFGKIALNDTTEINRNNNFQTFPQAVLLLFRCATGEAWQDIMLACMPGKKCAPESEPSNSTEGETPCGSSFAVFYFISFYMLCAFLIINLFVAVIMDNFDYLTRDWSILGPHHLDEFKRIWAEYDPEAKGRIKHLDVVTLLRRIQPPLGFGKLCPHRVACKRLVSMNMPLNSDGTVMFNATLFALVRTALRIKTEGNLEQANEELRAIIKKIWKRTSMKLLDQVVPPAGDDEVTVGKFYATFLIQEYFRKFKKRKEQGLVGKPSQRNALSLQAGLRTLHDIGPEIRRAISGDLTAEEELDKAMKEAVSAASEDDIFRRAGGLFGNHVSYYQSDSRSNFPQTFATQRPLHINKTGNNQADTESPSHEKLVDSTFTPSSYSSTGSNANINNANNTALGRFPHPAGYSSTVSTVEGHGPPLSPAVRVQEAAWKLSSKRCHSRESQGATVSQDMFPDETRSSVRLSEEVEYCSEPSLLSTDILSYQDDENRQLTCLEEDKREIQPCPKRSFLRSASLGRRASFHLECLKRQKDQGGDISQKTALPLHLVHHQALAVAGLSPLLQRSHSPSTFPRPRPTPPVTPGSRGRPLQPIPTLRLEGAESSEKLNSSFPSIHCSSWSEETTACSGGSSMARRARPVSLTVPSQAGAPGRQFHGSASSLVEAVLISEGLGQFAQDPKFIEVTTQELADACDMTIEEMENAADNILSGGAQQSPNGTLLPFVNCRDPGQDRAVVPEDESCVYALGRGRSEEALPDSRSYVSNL

Assay [11] is filed under the species Cavia porcellus. Kind of assay: Antagonist activity against calcium channel assessed as inhibition of carbachol-induced tonic contraction of guinea pig ileum longitudinal smooth muscle. It counts as functional. Put shortly: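 Guinea-pig ileum longitudinal smooth muscle segments (2 cm), 300-400 mg resting tension, 37 °C, oxygenated Hepes-buffered PSS at pH 7.4, equilibrated 1 h. Two control carbachol curves run 30 min apart. Test agent (10 μM) added 30 min before the carbachol curve. Isometric inhibition expressed as percent of control.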

For assay [12], the species on record is Cavia porcellus. Kind of assay: Negative inotropic activity in guinea pig left ventricular papillary muscle. It counts as functional. To be noted: Muscle tissue.
The species entered for assay [13] is Cavia porcellus. Nature of the assay: Cardiac activity in guinea pig heart measured as decrease in heart rate at 1 uM by ECG relative to control. Details: scale not given: the % may be the effect or the level left. It counts as functional. Put shortly:
as §5

For assay [14], the species on record is Cavia porcellus. Nature of the assay: Cardiac activity in guinea pig heart measured as decrease in coronary perfusion pressure at 1 uM relative to control. It counts as functional. Put shortly:
as §5

The species entered for assay [15] is Cavia porcellus. Kind of assay: Negative chronotropic activity in guinea pig right atrium at 10 uM. It counts as functional, Cardiac atrium. The procedure, abridged: as §3
The species named for assay [16] is Cavia porcellus. Nature of the assay: Cardiac activity in guinea pig heart measured as prolongation of atrioventricular conduction time at 1 uM relative to control. It counts as functional. The procedure, abridged:
as §5

For assay [17], the species on record is Cavia porcellus. Kind of assay: Antagonist activity against calcium channel assessed as inhibition of calcium-induced contraction of potassium ion-depolarized guinea pig ileum longitudinal smooth muscle at 500 uM. It counts as functional. Details: scale not given: the % may be the effect or the level left. The procedure, abridged: as §4
For assay [18], the species on record is Cavia porcellus. Nature of the assay: Negative inotropic activity in guinea pig left ventricular papillary muscle at 10 uM. It counts as functional, Muscle tissue.
Assay [19] is filed under the species Cavia porcellus. Nature of the assay: Negative chronotropic activity in guinea pig right atrium at 5 uM. It counts as functional, Cardiac atrium. Put shortly: as §3
The species entered for assay [20] is Cavia porcellus. Nature of the assay: Negative inotropic activity in guinea pig left atrium at 500 uM. It counts as functional, Cardiac atrium.
The species entered for assay [21] is Cavia porcellus. Kind of assay: Negative inotropic activity in guinea pig left atrium at 10 uM. It counts as functional, Cardiac atrium. Put shortly: as §1
Assay [22] is filed under the species Cavia porcellus. Kind of assay: Antagonist activity against calcium channel assessed as inhibition of calcium-induced contraction of potassium ion-depolarized guinea pig ileum longitudinal smooth muscle at 1 uM. It counts as functional. Further details: scale not given: the % may be the effect or the level left. Put shortly:
as §4

Assay [23] is filed under the species Cavia porcellus. Nature of the assay: Negative chronotropic activity in guinea pig right atrium. It counts as functional. To be noted: Cardiac atrium. Put shortly:
as §3

The species entered for assay [24] is Cavia porcellus. Nature of the assay: Negative chronotropic activity in guinea pig right atrium at 100 uM. It counts as functional, Cardiac atrium. To be noted: in the assay text read “50 uM” for “100 uM”. The procedure, abridged:
as §3

Turning to `CO/N=C/c1c(Sc2ccccc2C(=O)OC)nc2sccn12`, the response in the assay listed under Cavia porcellus [1] was half-maximal at 0.9 µM (EC50). Moreover, the results for the Activity in the assay filed under Cavia porcellus [2], in the assay listed under Cavia porcellus [3] and in the assay listed under Cavia porcellus [4] were 9%, 63% and 13%, respectively.
For the molecule `Cc1snc(S(=O)(=O)Cc2c(F)cccc2Cl)c1C#N`, a half-maximal response in the assay listed under Cavia porcellus [1] (EC50) required 2.28 µM. Further, the Activity was found to be 80% in the assay listed under Cavia porcellus [3], 23% in the assay filed under Cavia porcellus [5] and 22% in the assay filed under Cavia porcellus [4].
For `COC(=O)c1c(-c2c(Cl)cccc2Cl)noc1C`, the half-maximal effective concentration (EC50) in the assay filed under Cavia porcellus [1] came to 0.92 µM; in the assay listed under Cavia porcellus [8] it was 6.65 µM; in the assay filed under Cavia porcellus [12] it was 0.036 µM. Also, the Activity in the assay listed under Cavia porcellus [6] is given as 99%; in the assay filed under Cavia porcellus [7], 87%; in the assay listed under Cavia porcellus [2], 30%; in the assay filed under Cavia porcellus [9] it was 31%; in the assay filed under Cavia porcellus [3], 84%; in the assay filed under Cavia porcellus [13], 4%. Besides, the Activity in the assay listed under Cavia porcellus [15] is 13%; in the assay listed under Cavia porcellus [16], 14%. The inhibition at 100 µM in assay [10] was 59.6%. In the assay filed under Cavia porcellus [11], the IC50 turned out to be 33.7 µM. Also, in the assay listed under Cavia porcellus [14], the outcome was inactive.
`C[C@H]1CC(=O)[C@](C)(CC(=O)c2ccc(Cl)cc2)C(=O)C1` gave an EC50 in the assay listed under Cavia porcellus [1] of 7.51 µM. Besides, the results for the Activity in the assay listed under Cavia porcellus [3], in the assay filed under Cavia porcellus [5] and in the assay listed under Cavia porcellus [15] were 78%, 16% and 2%, respectively.
As to `CC(=O)c1ccccc1N1C(=O)CSCC1=O`, the EC50 in the assay filed under Cavia porcellus [1] is 0.4 µM; in the assay listed under Cavia porcellus [8] it was 124 µM; in the assay listed under Cavia porcellus [12], 0.066 µM. For the same molecule, the Activity is 5% in the assay listed under Cavia porcellus [2]; 55% in the assay listed under Cavia porcellus [17]; 17% in the assay filed under Cavia porcellus [9]; 61% in the assay filed under Cavia porcellus [3]; 3% in the assay listed under Cavia porcellus [4]; 14% in the assay filed under Cavia porcellus [13]. Besides, the Activity was determined as 89% in the assay listed under Cavia porcellus [18], 6% in the assay filed under Cavia porcellus [14] and 15% in the assay filed under Cavia porcellus [16]. Also, the outcome in the assay filed under Cavia porcellus [11] was inactive.
Take `O=C(O)[C@@H]1CCCN1S(=O)(=O)c1ccccc1`: in the assay filed under Cavia porcellus [1], the midpoint of the response, the EC50, lay at 0.91 µM. Also, the Activity came to 22% in the assay filed under Cavia porcellus [19], 3% in the assay listed under Cavia porcellus [2] and 66% in the assay filed under Cavia porcellus [3].
For the molecule `COC(=O)[C@H]1SCCN1S(=O)(=O)c1ccc(Cl)cc1`, in the assay filed under Cavia porcellus [1], the EC50 amounted to 1 µM. Further, the Activity in the assay listed under Cavia porcellus [20] is 92%; in the assay listed under Cavia porcellus [5] it was 29%; in the assay filed under Cavia porcellus [15] it was 2%.
As to `COc1ccc([C@@H]2Sc3ccccc3N(CCN(C)C)C(=O)[C@@H]2OC(C)=O)cc1` [DILTIAZEM], the Activity in the assay filed under Cavia porcellus [21] is given as 78%; in the assay listed under Cavia porcellus [19], 94%; in the assay filed under Cavia porcellus [22], 98%; in the assay filed under Cavia porcellus [9] it was 59%; in the assay listed under Cavia porcellus [5] it was 88%; in the assay listed under Cavia porcellus [13], 25%. Also, the figures for the Activity in the assay listed under Cavia porcellus [18], in the assay filed under Cavia porcellus [14] and in the assay listed under Cavia porcellus [16] were 82%, 51% and 34%, respectively. Moreover, the EC50 in the assay filed under Cavia porcellus [8] came to 0.11 µM; in the assay filed under Cavia porcellus [12] it was 1.61 µM. Further, in the assay filed under Cavia porcellus [11], the IC50 was found to be 0.48 µM. Besides, in the assay filed under Cavia porcellus [23], the EC30 came to 0.07 µM.
In the case of `O=C(c1ccccn1)c1conc1-c1c(Cl)cccc1Cl`, the EC50 in the assay filed under Cavia porcellus [1] amounted to 0.99 µM. For the same molecule, the Activity in the assay filed under Cavia porcellus [19] was determined as 21%; in the assay filed under Cavia porcellus [3] it was 81%; in the assay listed under Cavia porcellus [5], 25%.
`COC(=O)c1ccccc1-n1cccc1C(=O)C(Cl)(Cl)Cl`: the EC50 in the assay listed under Cavia porcellus [1] worked out at 3.91 µM. Moreover, the figures for the Activity in the assay listed under Cavia porcellus [20], in the assay listed under Cavia porcellus [5] and in the assay listed under Cavia porcellus [24] were 76%, 20% and 33%, respectively.

In general, EC50 refers to the concentration that produces a half-maximal response. By IC50 is commonly meant the concentration at which inhibition is half-maximal. In general, EC30 refers to the concentration needed for an effect of 30%.
